≈ marks a conversion by molar mass, not a printed value.
Key:
Staphylococcus aureus [1] = experiment: Antimicrobial activity against vancomycin-resistant Staphylococcus aureus isolate MI assessed as bacterial count at 8 times MIC after 24 hrs by colony counting method; type: functional
Procedure, shortened: (§1)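 Time-kill in triplicate. Mid-exponential culture (OD600 ~0.3) diluted in supplemented Mueller-Hinton broth to 5 × 10^6 CFU/ml. Daptomycin was run at physiologic calcium, 1.1 to 1.3 mM. […] Samples at 0, 1, 4, 8 and 24 h were diluted in cold saline or vacuum filtered, then spiral-plated on BHI agar for 24 h at 35°C. Value is the log10 CFU/ml change from baseline at 24 h.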

Staphylococcus aureus [2] = experiment: Antimicrobial activity against vancomycin-resistant Staphylococcus aureus isolate MI assessed as bacterial count at 32 times MIC after 24 hrs by colony counting method; type: functional; procedure, shortened: as §1
Staphylococcus aureus [3] = experiment: Antimicrobial activity against vancomycin-resistant Staphylococcus aureus isolate PA assessed as bacterial count at 4 times MIC after 24 hrs by colony counting method in presence of 50% human serum; type: functional
Procedure, shortened: (§2)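 Time-kill in triplicate, starting inoculum 5 × 10^6 CFU/ml from a mid-exponential culture. Medium was 50% heat-treated, filtered human serum plus 50% broth, final 25 SMHB for TD-1792 and 50 SMHB for daptomycin. Drug at multiples of MIC. Samples to 24 h were plated on BHI agar for 24 h at 35°C. Value is the log10 CFU/ml change from baseline at 24 h.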

Staphylococcus aureus [4] = experiment: Antimicrobial activity against vancomycin-resistant Staphylococcus aureus isolate PA assessed as bacterial count at 16 times MIC after 24 hrs by colony counting method in presence of 50% human serum; type: functional; procedure, shortened: as §2
Staphylococcus aureus [5] = experiment: Antimicrobial activity against methicillin-resistant Staphylococcus aureus infected in patient with complicated skin and skin structure infections assessed as cure rate; type: functional
Staphylococcus aureus [6] = experiment: Antimicrobial activity against vancomycin-resistant Staphylococcus aureus isolate NY after 24 hrs by microdilution method; type: functional
Procedure, shortened: (§3)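 Broth microdilution per CLSI, inoculum 5 × 10^5 CFU/ml, Mueller-Hinton broth with 12.5 μg/ml magnesium and 25 μg/ml calcium (SMHB). Daptomycin was instead tested in SMHB at physiologic calcium (final 1.1 to 1.3 mM). Incubation 24 h at 35°C; MIC read; run in duplicate. MBC from 5-μl samples of clear wells plated on BHI agar, 24 h at 35°C.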

Staphylococcus aureus [7] = experiment: Antimicrobial activity against vancomycin-intermediate Staphylococcus aureus after 24 hrs by microdilution method; type: functional; conditions: for MBC / MIC50 / MIC90: Staphylococcus aureus, 24 h; procedure, shortened: as §3
Staphylococcus aureus [8] = experiment: Antimicrobial activity against vancomycin-resistant Staphylococcus aureus isolate PA assessed as bacterial count at 8 times MIC after 24 hrs by colony counting method; type: functional; procedure, shortened: as §1
[9] = Plasma protein binding in human in presence of human serum; type: ADME, cell-free; conditions: read-out: PPB (converted)

Compound: CN[C@H](CC(C)C)C(=O)N[C@H]1C(=O)N[C@@H](CC(N)=O)C(=O)N[C@H]2C(=O)N[C@H]3C(=O)N[C@H](C(=O)N[C@H](C(=O)NCCCO/N=C(\C(=O)N[C@@H]4C(=O)N5C(C(=O)[O-])=C(C[n+]6ccccc6)CS[C@H]45)c4nc(N)sc4Cl)c4cc(O)cc(O)c4-c4cc3ccc4O)[C@H](O)c3ccc(c(Cl)c3)Oc3cc2cc(c3O[C@@H]2O[C@H](CO)[C@@H](O)[C@H](O)[C@H]2O[C@H]2C[C@](C)(N)[C@H](O)[C@H](C)O2)Oc2ccc(cc2Cl)[C@H]1O
- log10CFU/ml (Staphylococcus aureus [1]): 3.27
- log10CFU/ml (Staphylococcus aureus [2]): 5.13
- log10CFU/ml (Staphylococcus aureus [3]): 4.04
- log10CFU/ml (Staphylococcus aureus [4]): 5.15
- Activity (Staphylococcus aureus [5]): 94.7%
- MBC (Staphylococcus aureus [6]): 0.06 µg/mL (≈ 0.0303 µM)
- MIC (Staphylococcus aureus [6]): 0.03 µg/mL (≈ 0.0151 µM)
- MBC50 (Staphylococcus aureus [7]): 0.06 µg/mL (≈ 0.0303 µM)
- MBC90 (Staphylococcus aureus [7]): 0.125 µg/mL (≈ 0.063 µM)
- MBC (Staphylococcus aureus [7]): 0.015 µg/mL (≈ 0.00756 µM)
- MIC50 (Staphylococcus aureus [7]): 0.06 µg/mL (≈ 0.0303 µM)
- MIC90 (Staphylococcus aureus [7]): 0.125 µg/mL (≈ 0.063 µM)

Compound: CCCCCCCCCC(=O)N[C@@H](Cc1c[nH]c2ccccc12)C(=O)N[C@H](CC(N)=O)C(=O)N[C@@H](CC(=O)O)C(=O)N[C@@H]1C(=O)NCC(=O)N[C@@H](CCCN)C(=O)N[C@@H](CC(=O)O)C(=O)N[C@H](C)C(=O)N[C@@H](CC(=O)O)C(=O)NCC(=O)N[C@H](CO)C(=O)N[C@@H]([C@H](C)CC(=O)O)C(=O)N[C@@H](CC(=O)c2ccccc2N)C(=O)O[C@@H]1C
- log10CFU/ml (Staphylococcus aureus [1]): 5
- log10CFU/ml (Staphylococcus aureus [8]): 4.95
- fraction unbound [9]: 0.08
- MBC (Staphylococcus aureus [6]): 0.125 µg/mL (≈ 0.0771 µM)
- MIC (Staphylococcus aureus [6]): 0.125 µg/mL (≈ 0.0771 µM)
- MBC50 (Staphylococcus aureus [7]): 1 µg/mL (≈ 0.617 µM)
- MBC90 (Staphylococcus aureus [7]): 2 µg/mL (≈ 1.23 µM)
- MBC (Staphylococcus aureus [7]): 0.25 µg/mL (≈ 0.154 µM)
- MIC50 (Staphylococcus aureus [7]): 1 µg/mL (≈ 0.617 µM)
- MIC90 (Staphylococcus aureus [7]): 1 µg/mL (≈ 0.617 µM)

From ChEMBL document CHEMBL1687766, “In vitro activity of the new multivalent glycopeptide-cephalosporin antibiotic TD-1792 against vancomycin-nonsusceptible Staphylococcus isolates” (Antimicrob Agents Chemother, 2010)
